According to ChEMBL document CHEMBL2069171, “Novel monobactams utilizing a siderophore uptake mechanism for the treatment of gram-negative infections” (Bioorg Med Chem Lett, 2012):
Values after ≈ are worked out from the molar mass of the structure shown.

Experiments:
Escherichia coli = assay: Antibacterial activity against Escherichia coli; format: functional
Procedure, shortened: (§1)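 MICs determined against an organism panel of drug-susceptible strains and recent MDR clinical isolates. For selected analogs, MIC90 was taken from broader panels as the concentration inhibiting visible growth of 90 percent of strains.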

Acinetobacter baumannii = assay: Antibacterial activity against Acinetobacter baumannii; format: functional; procedure, shortened: as §1
Pseudomonas aeruginosa [1] = assay: Antibacterial activity against penicillin-resistant, quinolone-sensitive Pseudomonas aeruginosa 1091-05; format: functional
Pseudomonas aeruginosa [2] = assay: Antibacterial activity against Pseudomonas aeruginosa; format: functional
Procedure, shortened: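 MICs for P. aeruginosa were determined on a drug-susceptible strain, 1091-05 (penicillin-resistant, quinolone-sensitive clinical strain), and a recent MDR clinical isolate, 1042-06. For selected analogs, MIC90 was taken from broader strain panels as the concentration inhibiting visible growth of 90 percent of strains.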

Pseudomonas aeruginosa [3] = assay: Antibacterial activity against beta-lactam- and quinolone-resistant Pseudomonas aeruginosa 1042-06; format: functional
Klebsiella pneumoniae = assay: Antibacterial activity against Klebsiella pneumoniae; format: functional; procedure, shortened: as §1
[4] = Aqueous stability of the compound at pH 6; format: physicochemical; details: buffer
[5] = Total clearance in rat at 1 mg/kg, iv; format: ADME, organism-based; design: dose 1 mg/kg, route intravenous; details: in vivo
[6] = Fraction unbound in rat plasma; format: ADME, cell-free
Rattus norvegicus = assay: Unbound clearance in rat at 1 mg/kg, iv; format: ADME, organism-based; design: dose 1 mg/kg, route intravenous; details: in vivo
[7] = Fraction unbound in human plasma; format: ADME, cell-free
Pseudomonas aeruginosa [8] = assay: Antibacterial activity against penicillin-resistant, quinolone-sensitive Pseudomonas aeruginosa 1091-05 infected in mouse model of pneumonia assessed as reduction of lung colony forming unit counts; format: functional
Procedure, shortened: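 Murine pneumonia model infected with P. aeruginosa 1091-05. ED50, in mg/kg/dose, derived from reductions in lung CFU counts over the course of the study.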

[9] = Total clearance in mouse plasma relative to protein binding and blood flow; format: ADME, organism-based
[10] = Fraction unbound in mouse plasma; format: ADME, cell-free
[11] = Clearance in mouse; format: ADME, organism-based; details: in vivo

Row | Compound | MIC90 (Escherichia coli) [µg/mL] | MIC90 (Acinetobacter baumannii) [µg/mL] | MIC (Pseudomonas aeruginosa [1]) [µg/mL] | MIC90 (Pseudomonas aeruginosa [2]) [µg/mL] | MIC (Pseudomonas aeruginosa [3]) [µg/mL] | MIC90 (Klebsiella pneumoniae) [µg/mL] | also measured
1 | CC1(C)[C@H](NC(=O)/C(=N\OCc2cc(=O)c(O)cn2O)c2csc(N)n2)C(=O)N1OS(=O)(=O)O (stereo in doubt) | 16 (≈ 30.9 µM) | 64 (≈ 123 µM) | 1 (≈ 1.93 µM) | 4 (≈ 7.71 µM) | 8 (≈ 15.4 µM) | > 64 | 
2 | CC(C)(O/N=C(\C(=O)N[C@H]1CN(C(=O)NS(=O)(=O)n2nc(-c3cc(=O)c(O)c[nH]3)n(C[C@@H](O)CO)c2=O)C1=O)c1csc(N)n1)C(=O)O (stereo in doubt) |  |  |  |  | 0.5 (≈ 0.7 µM) |  | 
3 | C[C@H]1[C@H](NC(=O)/C(=N\OC(C)(C)C(=O)O)c2csc(N)n2)C(=O)N1C(=O)NS(=O)(=O)n1nc(-c2cc(=O)c(O)c[nH]2)n(C[C@@H](O)CO)c1=O (stereo in doubt) |  |  |  |  |  |  | Stability [4]: Stable
4 | Nc1nc(/C(=N/OCC(=O)O)C(=O)N[C@@H]2C(=O)N(S(=O)(=O)O)[C@@H]2COC(=O)CNC(=O)c2ccc(O)c(O)c2)cs1 (stereo in doubt) |  |  | 0.5 (≈ 0.811 µM) |  | 32 (≈ 51.9 µM) |  | 
5 | CC(C)(O/N=C(\C(=O)N[C@@H]1C(=O)N(S(=O)(=O)O)[C@@H]1COC(=O)CNC(=O)c1ccc(O)c(O)c1)c1csc(N)n1)C(=O)O (stereo in doubt) |  |  | 1 (≈ 1.55 µM) |  | 16 (≈ 24.8 µM) |  | 
6 | CC(C)(O/N=C(\C(=O)N[C@@H]1C(=O)N(S(=O)(=O)O)[C@@H]1COC(=O)CNC(=O)c1cc(=O)c(O)c[nH]1)c1csc(N)n1)C(=O)O (stereo in doubt) |  |  | 1 (≈ 1.55 µM) |  | 32 (≈ 49.6 µM) |  | 
7 | CC(C)(O/N=C(\C(=O)N[C@@H]1C(=O)N(S(=O)(=O)O)[C@@H]1COC(=O)CNC(=O)c1cc(=O)c(O)cn1O)c1csc(N)n1)C(=O)O (stereo in doubt) | 1 (≈ 1.51 µM) | > 64 | 0.125 (≈ 0.189 µM) | 2 (≈ 3.02 µM) | 0.5 (≈ 0.756 µM) | 32 (≈ 48.4 µM) | Stability [4]: Stable; clearance [5]: 8.9 mL/min/kg; fraction unbound [6]: 0.36; CL free (Rattus norvegicus): 24.7 mL/min/kg; fraction unbound [7]: 0.57
8 | CC(C)(O/N=C(\C(=O)N[C@@H]1C(=O)N(S(=O)(=O)O)[C@@H]1COC(=O)c1cc(-c2cc(=O)c(O)cn2O)no1)c1csc(N)n1)C(=O)O (stereo in doubt) | 0.125 (≈ 0.186 µM) | > 64 | 0.25 (≈ 0.372 µM) | 1 (≈ 1.49 µM) | 0.25 (≈ 0.372 µM) | 2 (≈ 2.98 µM) | clearance [5]: 34.7 mL/min/kg; fraction unbound [6]: 0.24; CL free (Rattus norvegicus): 144.6 mL/min/kg; fraction unbound [7]: 0.32
9 | CC(C)(O/N=C(\C(=O)N[C@@H]1C(=O)N(S(=O)(=O)O)[C@@H]1COC(=O)c1cc(-c2cc(=O)c(O)c[nH]2)no1)c1csc(N)n1)C(=O)O (stereo in doubt) |  |  | 4 (≈ 6.1 µM) |  | 4 (≈ 6.1 µM) |  | 
10 | CC(C)(O/N=C(\C(=O)N[C@@H]1C(=O)N(S(=O)(=O)O)[C@@H]1COC(=O)c1csc(-c2cc(=O)c(O)c[nH]2)n1)c1csc(N)n1)C(=O)O (stereo in doubt) |  |  | 0.5 (≈ 0.744 µM) |  | 1 (≈ 1.49 µM) |  | 
11 | CC(C)(O/N=C(\C(=O)N[C@@H]1C(=O)N(S(=O)(=O)O)[C@@H]1COC(=O)c1ccnc(-c2cc(=O)c(O)c[nH]2)n1)c1csc(N)n1)C(=O)O (stereo in doubt) |  |  | 8 (≈ 12 µM) |  | 32 (≈ 48 µM) |  | 
12 | CC(C)(O/N=C(\C(=O)N[C@@H]1C(=O)N(S(=O)(=O)O)[C@@H]1CNC(=O)c1cc(-c2cc(=O)c(O)cn2O)no1)c1csc(N)n1)C(=O)O (stereo in doubt) | 1 (≈ 1.49 µM) | > 64 | 0.125 (≈ 0.186 µM) | 0.25 (≈ 0.373 µM) | 0.125 (≈ 0.186 µM) | 16 (≈ 23.9 µM) | ED50 (Pseudomonas aeruginosa [8]): 73.6 mg/kg; clearance [9]: 87 mL/min/kg; clearance [5]: 8.1 mL/min/kg; fraction unbound [10]: 0.65; fraction unbound [6]: 0.33; clearance [11]: 34.7 mL/min/kg; CL free (Rattus norvegicus): 24.5 mL/min/kg; fraction unbound [7]: 0.46
13 | C[C@@H](O)[C@H]1C(=O)N2C(C(=O)O)=C(S[C@@H]3CN[C@H](C(=O)N(C)C)C3)[C@H](C)[C@H]12 [MEROPENEM] | 0.06 (≈ 0.156 µM) | 64 (≈ 167 µM) | 0.5 (≈ 1.3 µM) | > 64 |  | 32 (≈ 83.4 µM) | 
